In ChEMBL document CHEMBL1151472, “In vitro interactions between tacrolimus and azoles against Candida albicans determined by different methods” (2008) one finds Activity and MIC data, which are given here for one compound.

By MIC is commonly meant the smallest concentration in the dilution series that meets the test's criterion for growth inhibition.

≈ marks a conversion by molar mass, not a printed value.

Common to all, as to format: functional
The subject of test [1] is Candida albicans. Kind of test: Antimicrobial activity against azole-resistant Candida albicans isolate CA10 assessed as growth at 0.25 ug/ml cotreated with 0.063 ug/ml calcineurin signaling inhibitor Tacrolimus after 48 hrs by microdilution checkboard technique relative to control. Further details: scale not given: the % may be the effect or the level left. In short, it runs like this: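 Checkerboard microdilution in RPMI 1640 (pH 7.0, 2% dextrose, 0.165 M MOPS). Azole dilutions run along columns and FK506 along rows, at 4× final concentration. Final inoculum 2.5 × 10^3 CFU/ml from Sabouraud-subcultured cells. Incubated 35°C for 48 h; OD read at 492 nm. Background from microorganism-free plates subtracted. Growth % = well OD / drug-free well OD. Triplicate on different days, values averaged.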
In general terms: In broth dilution the organism is exposed to a series of concentrations in liquid medium.

Test [2] deals with Candida albicans. Kind of test: Antimicrobial activity against azole-resistant Candida albicans isolate CA10 assessed as growth at 16 ug/ml cotreated with 0.063 ug/ml calcineurin signaling inhibitor tacrolimus after 48 hrs by microdilution checkerboard technique relative to control. Further details: scale not given: the % may be the effect or the level left. In short, it runs like this: (§1)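 Checkerboard microdilution in MOPS-buffered RPMI 1640 (pH 7.0, 2% dextrose). Final ranges: azole 0.125–128 μg/ml (FLC) or 0.008–8 μg/ml (ITR, VRC), tacrolimus 0.002–0.125 μg/ml; solvent 1% in single-drug wells. Inoculum 2.5 × 10^3 CFU/ml, 35°C, 48 h. Growth % = background-subtracted OD492 of each well / drug-free well. Triplicate on different days.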

Test [3] deals with Candida albicans. Description: Antimicrobial activity against azole-resistant Candida albicans isolate CA10 assessed as growth at 32 ug/ml cotreated with 0.063 ug/ml calcineurin signaling inhibitor Tacrolimus after 48 hrs by microdilution checkboard technique relative to control. Further details: scale not given: the % may be the effect or the level left. In short, it runs like this: (§2)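 CA10 in RPMI 1640 with 2% dextrose and 0.165 M MOPS, pH 7.0. Checkerboard used twofold dilutions, with azole alone in row H and the drug-free growth control in well H1. Final inoculum was 2.5 × 10^3 CFU/ml, incubated 35°C for 48 h, with OD read at 492 nm. Growth % = background-subtracted well OD / drug-free well OD. Run in triplicate on different days.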

Test [4] relates to Candida albicans. Description: Antimicrobial activity against azole-resistant Candida albicans isolate CA10 assessed as growth at 64 ug/ml cotreated with 0.063 ug/ml calcineurin signaling inhibitor Tacrolimus after 48 hrs by microdilution checkboard technique relative to control. Further details: scale not given: the % may be the effect or the level left. In short, it runs like this:
as §2

Test [5] deals with Candida albicans. Kind of test: Antimicrobial activity against azole-resistant Candida albicans isolate CA10 assessed as growth at 128 ug/ml cotreated with 0.016 ug/ml calcineurin signaling inhibitor tacrolimus after 48 hrs by microdilution checkerboard technique relative to control. Further details: scale not given: the % may be the effect or the level left. In short, it runs like this: as §1

Test [6] deals with Candida albicans. Description: Antimicrobial activity against azole-resistant Candida albicans isolate CA10 assessed as growth at 2 ug/ml cotreated with 0.002 ug/ml calcineurin signaling inhibitor tacrolimus after 48 hrs by microdilution checkerboard technique relative to control. Further details: scale not given: the % may be the effect or the level left. In short, it runs like this:
as §1

Test [7] relates to Candida albicans. Description: Antimicrobial activity against azole-resistant Candida albicans isolate CA10 assessed as growth at 0.5 ug/ml cotreated with 0.008 ug/ml calcineurin signaling inhibitor tacrolimus after 48 hrs by microdilution checkerboard technique relative to control. Further details: scale not given: the % may be the effect or the level left. In short, it runs like this:
as §1

Test [8] has as its system Candida albicans. Description: Antimicrobial activity against azole-resistant Candida albicans isolate CA10 assessed as growth at 64 ug/ml co-treated with 0.008 ug/ml calcineurin signaling inhibitor tacrolimus after 48 hrs by microdilution checkboard technique relative to control. Further details: scale not given: the % may be the effect or the level left. In short, it runs like this: as §2

Test [9] relates to Candida albicans. Kind of test: Antimicrobial activity against azole-resistant Candida albicans isolate CA10 assessed as growth at 32 ug/ml co-treated with 0.004 ug/ml calcineurin signaling inhibitor tacrolimus after 48 hrs by microdilution checkboard technique relative to control. Further details: scale not given: the % may be the effect or the level left. In short, it runs like this:
as §1

Test [10] relates to Candida albicans. Description: Antimicrobial activity against azole-resistant Candida albicans isolate CA10 assessed as growth at 64 ug/ml cotreated with 0.004 ug/ml calcineurin signaling inhibitor Tacrolimus after 48 hrs by microdilution checkboard technique relative to control. Further details: scale not given: the % may be the effect or the level left. In short, it runs like this:
as §2

Test [11] deals with Candida albicans. Kind of test: Antimicrobial activity against azole-resistant Candida albicans isolate CA10 assessed as growth at 1 ug/ml after 48 hrs by microdilution checkerboard technique relative to control. In short, it runs like this: as §1
Test [12] deals with Candida albicans. Description: Antimicrobial activity against azole-resistant Candida albicans isolate CA10 assessed as growth at 32 ug/ml after 48 hrs by microdilution checkerboard technique relative to control. The gist of the method: as §1
For test [13], the system named is Candida albicans. Description: Antimicrobial activity against azole-resistant Candida albicans isolate CA10 assessed as growth at 0.016 ug/ml after 48 hrs by microdilution checkerboard technique relative to control. In short, it runs like this:
as §1

The test system of test [14] is Candida albicans. Kind of test: Antimicrobial activity against azole-resistant Candida albicans isolate CA10 assessed as growth at 0.004 ug/ml after 48 hrs by microdilution checkerboard technique relative to control. The gist of the method: as §1
Test [15] deals with Candida albicans. Description: Antimicrobial activity against azole-susceptible Candida albicans isolate CA5 after 48 hrs by broth microdilution method. Particulars: isolate CA5, 48 h. In short, it runs like this: (§3)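 CLSI M27-A2 broth microdilution was run in RPMI 1640 (pH 7.0, 2% dextrose, 0.165 M MOPS). Inoculum was 2.5 × 10^3 CFU/ml, incubated 35°C for 48 h without shaking. Plates were read visually (0–5 scale) and at OD 492 nm. MIC80 = lowest concentration giving an 80% absorbance decrease vs drug-free control. Triplicate.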

Test [16] has as its system Candida albicans. Kind of test: Antimicrobial activity against azole-resistant Candida albicans isolate CA15 after 48 hrs by broth microdilution method. Particulars: isolate CA15, 48 h. The gist of the method: as §3
Test [17] has as its system Candida albicans. Description: Antimicrobial activity against azole-resistant Candida albicans isolate CA16 after 48 hrs by broth microdilution method. Particulars: isolate CA16, 48 h. The gist of the method:
as §3

In test [18] the test system is Candida albicans. Kind of test: Antimicrobial activity against azole-resistant Candida albicans isolate CA135 after 48 hrs by broth microdilution method. The note with it: isolate CA135, 48 h. In short, it runs like this:
as §3

For test [19], the system named is Candida albicans. Description: Antimicrobial activity against azole-susceptible Candida albicans isolate CA12 co-treated with calcineurin signaling inhibitor tacrolimus after 48 hrs by microdilution checkerboard technique. The note with it: isolate CA12, 48 h. In short, it runs like this: (§4)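 Checkerboard microdilution in MOPS-buffered RPMI 1640 (pH 7.0, 2% dextrose) with 2.5 × 10^3 CFU/ml for 48 h at 35°C. Final FK506 was 0.002–0.125 μg/ml. Azole finals were FLC 0.125–128 μg/ml, and ITR and VRC 0.008–8 μg/ml. MIC80 is an 80% OD492 decrease vs drug-free control. Interaction was scored by FICI (synergy ≤0.5, antagonism >4) and by ΔE from triplicates.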

The test system of test [20] is Candida albicans. Description: Antimicrobial activity against azole-resistant Candida albicans isolate CA15 cotreated with calcineurin signaling inhibitor Tacrolimus after 48 hrs by microdilution checkerboard technique. Particulars: isolate CA15, 48 h. In short, it runs like this: as §4
Test [21] relates to Candida albicans. Kind of test: Antimicrobial activity against azole-resistant Candida albicans isolate CA137 cotreated with calcineurin signaling inhibitor Tacrolimus after 48 hrs by microdilution checkerboard technique. The note with it: isolate CA137, 48 h. The gist of the method: as §4
Test [22] concerns Candida albicans. Description: Antimicrobial activity against azole-resistant Candida albicans isolate CA10 assessed as growth at 0.5 ug/ml co-treated with 0.125 ug/ml calcineurin signaling inhibitor tacrolimus after 48 hrs by microdilution checkboard technique relative to control. Further details: scale not given: the % may be the effect or the level left. The gist of the method:
as §1

In test [23] the test system is Candida albicans. Kind of test: Antimicrobial activity against azole-resistant Candida albicans isolate CA10 assessed as growth at 8 ug/ml cotreated with 0.125 ug/ml calcineurin signaling inhibitor Tacrolimus after 48 hrs by microdilution checkboard technique relative to control. Further details: scale not given: the % may be the effect or the level left. In short, it runs like this: as §2

The subject of test [24] is Candida albicans. Kind of test: Antimicrobial activity against azole-resistant Candida albicans isolate CA10 assessed as growth at 16 ug/ml cotreated with 0.125 ug/ml calcineurin signaling inhibitor tacrolimus after 48 hrs by microdilution checkerboard technique relative to control. Further details: scale not given: the % may be the effect or the level left. The gist of the method: as §1

Turning to `OC(Cn1cncn1)(Cn1cncn1)c1ccc(F)cc1F` [FLUCONAZOLE], the Activity was found to be 11% in test [1]; 7% in [2]; 1% in test [3]; 0% in test [4]; 18% in test [5]; 48% in test [6]. In addition, the Activity in test [7] is listed as 34%; in test [8] it was 21%; in [9], 30%; in test [10], 27%; in test [11], 56%; in test [12], 48%. Besides, the Activity is recorded as 96% in test [13]; 99% in test [14]; 6% in test [22]; 2% in [23]; 3% in [24]. Besides, the MIC turned out to be 0.25 µg/mL (≈ 0.816 µM) in test [15]; 128 µg/mL (≈ 418 µM) in [16]; 64 µg/mL (≈ 209 µM) in test [17]; 64 µg/mL (≈ 209 µM) in [18]; 2 µg/mL in [19]; 0.5 µg/mL in test [20]. For the same compound, the MIC in [21] turned out to be 0.5 µg/mL.
